Measurements as given in ChEMBL document CHEMBL1128245, “Dual-acting thromboxane receptor antagonist/synthase inhibitors: synthesis and biological properties of [2-substituted-4-(3-pyridyl)-1,3-dioxan-5-yl] alkenoic acids” (J Med Chem, 1995).

How the values were obtained:
Canis familiaris = assay: Ex vivo TXA2 ([…]) antagonist activity was determined for U-46,619 induced aggregation (dose ratio) after 24 hr of oral dosing (3 mg/kg) in the dog; format: functional, Canis lupus familiaris
Method in brief: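 Dogs (n = 4) dosed orally, blood sampled at 2, 5, 8 and 24 h. Platelet-rich plasma aggregated with U46619 plus a predetermined threshold ADP concentration (about 0.4–1.2 × 10^-6 M), compared before vs after dosing to give a U46619 dose ratio. ">" marks the maximum achievable ratio at top U46619 (1 × 10^-4 M).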

Homo sapiens = species: Homo sapiens; assay: In vitro inhibition of U-46,619-induced aggregation of unwashed human platelets.; format: functional
Method in brief: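 Citrated (3.2%) human venous blood spun at 200g for 10 min. Platelet-rich plasma aggregated with U46619 with or without several antagonist concentrations.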

Rattus norvegicus [1] = assay: Ex vivo […] (TXA2 synthase) inhibitory activity after 1 hr of oral dosing (5 mg/kg) in the rat; format: functional
Method in brief: (§1)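 Rats (n = 6) gavaged, anesthetized, aortic blood taken at 1, 3 or 5 h after dosing. A blood aliquot was challenged with collagen and TXB2 measured by radioimmunoassay; expressed as % inhibition of TXA2 synthase (±SEM).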

Rattus norvegicus [2] = assay: Ex vivo […] (TXA2 synthase) inhibitory activity after 3 hr of oral dosing (1 mg/kg) in the rat; format: functional; method in brief: as §1
Rattus norvegicus [3] = assay: Ex vivo […] (TXA2 synthase) inhibitory activity after 5 hr of oral dosing (10 mg/kg) in the rat; format: functional; method in brief: as §1
Rattus norvegicus [4] = assay: Ex vivo […] (TXA2 synthase) inhibitory activity after 5 hr of oral dosing (5 mg/kg) in the rat; format: functional; method in brief: as §1
Rattus norvegicus [5] = assay: Ex vivo TXA2 ([…]) antagonist activity was determined for U-46,619 induced aggregation (dose ratio) after 5 hr of oral dosing (5 mg/kg) in the rat; format: functional
Method in brief: (§2)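 Conscious rats (n = 6) dosed by oral gavage, then anesthetized and bled from the abdominal aorta at 1, 3 or 5 h. Platelet-rich plasma aggregated with U46619 before and after dosing to give a U46619 dose ratio. ">" values mark the maximum dose ratio achievable at the top U46619 concentration (1 × 10^-4 M).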

Rattus norvegicus [6] = assay: Ex vivo TXA2 ([…]) antagonist activity was determined for U-46,619 induced aggregation (dose ratio) after 1 hr of oral dosing (3 mg/kg) in the rat; format: functional; method in brief: as §2
Rattus norvegicus [7] = assay: Ex vivo TXA2 ([…]) antagonist activity was determined for U-46,619 induced aggregation (dose ratio) after 3 hr of oral dosing (5 mg/kg) in the rat; format: functional; method in brief: as §2
Rattus norvegicus [8] = assay: Ex vivo TXA2 ([…]) antagonist activity was determined for U-46,619 induced aggregation (dose ratio) after 5 hr of oral dosing (3 mg/kg) in the rat; format: functional; method in brief: as §2
Thromboxane-A synthase = target: T1, Thromboxane-A synthase (Homo sapiens, UniProt P24557); assay: In vitro Inhibition of thromboxane synthase from human blood platelet microsomes
T1 sequence (P24557 whole entry): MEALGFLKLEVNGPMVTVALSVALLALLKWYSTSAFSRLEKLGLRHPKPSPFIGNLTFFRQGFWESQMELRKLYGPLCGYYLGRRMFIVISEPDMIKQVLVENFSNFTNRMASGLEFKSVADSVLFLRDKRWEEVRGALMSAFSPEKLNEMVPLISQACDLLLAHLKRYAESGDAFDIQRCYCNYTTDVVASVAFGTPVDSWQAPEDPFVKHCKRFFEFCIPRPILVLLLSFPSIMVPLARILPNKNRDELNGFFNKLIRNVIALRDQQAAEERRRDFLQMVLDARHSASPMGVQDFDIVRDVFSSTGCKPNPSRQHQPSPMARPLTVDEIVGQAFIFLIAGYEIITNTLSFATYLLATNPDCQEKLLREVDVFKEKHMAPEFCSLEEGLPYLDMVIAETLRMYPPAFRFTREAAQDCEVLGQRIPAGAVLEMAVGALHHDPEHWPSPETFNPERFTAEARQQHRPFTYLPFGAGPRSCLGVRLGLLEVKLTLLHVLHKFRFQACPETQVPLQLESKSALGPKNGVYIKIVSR
Method in brief: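 Human blood platelet microsomes incubated with [1-14C]arachidonic acid with or without inhibitor. Conversion to labeled thromboxane B2 quantified radiochromatographically. n = 2.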

Rattus norvegicus [9] = assay: Ex vivo TXA2 ([…]) antagonist activity was determined for U-46,619 induced aggregation (dose ratio) after 3 hr of oral dosing (3 mg/kg) in the rat; format: functional; method in brief: as §2

In the case of `Cc1ccc(OC(C)(C)C2OCC(C/C=C\CCC(=O)O)C(c3cccnc3)O2)c([N+](=O)[O-])c1` (stereo in doubt; 7x), the Antagonist activity (Canis familiaris) is reported as >281, the pA2 (Homo sapiens) is reported as 8.43 and the Inhibition (Rattus norvegicus [1]) is reported as 92.9%. It also gave an Inhibition (Rattus norvegicus [2]) of 38.8%, an Inhibition (Rattus norvegicus [3]) of 89% and an Inhibition (Rattus norvegicus [4]) of 79.3%. The Antagonist activity (Rattus norvegicus [5]) was >47, the Antagonist activity (Rattus norvegicus [6]) was >34 and the Antagonist activity (Rattus norvegicus [7]) was >59. For the same molecule, the Antagonist activity (Rattus norvegicus [8]) was >21, the IC50 (Thromboxane-A synthase) was 19 nM and the Antagonist activity (Rattus norvegicus [9]) was >23.
